# Assay results published in the RNAGym collection of RNA variant scans (doi:10.1126/science.aae0568).
# Fewer inactive variants are shown than the library holds.
# B1: tRNA (parent)
# chain: GUUCCGUUGGCGUAAUGGUAACGCGUCUCCCUCCUAAGGAGAAGACUGCGGGUUCGAGUCCCGUACGGAACG
# Variants of: B1
# Test: yeast fitness relative to wild type (ratio to wild type); higher = fitter; tRNA-Arg(CCU), competitive growth, 37 C, YPD
# Outline: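 The tRNA-Arg(CCU) gene variants were made by chemical synthesis with a 3% per-site mutation rate at 69 sites and inserted at the native genomic locus of Saccharomyces cerevisiae. After pooling, the strains were competed in YPD at 37°C for 24 hours in six parallel replicates. Gene amplicons from the start population and each end population were read by 100-nucleotide paired-end sequencing, and Darwinian fitness relative to wild type was taken from genotype frequency changes. Genotypes needed ≥ 100 starting reads, and estimates < 0.5 were set to 0.5.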
row,Variant,yeast fitness
1,C4A G9C C30A G39A,0.51
2,C4A C11U,0.781
3,C4A U13A G63A,≤ 0.5
4,C4A C11A U13C,0.605
5,C4A G17A C27G C55U,0.62
6,C4A G17A G41A A69U,≤ 0.5
7,C4A G10C C29G A65G,≤ 0.5
8,C4A U16C G17A U59A,≤ 0.5
9,C4A G18C C29A C31A,0.562
10,C4A U19C A42G C60G,≤ 0.5
11,C4A C5A C34A C46U A65C,≤ 0.5
12,C4A G10C A69C,≤ 0.5
13,C4A U54G,0.612
14,C4A G41A A45U G58U C60A,≤ 0.5
15,C4A G9A C24U C30U A36G G67A,0.565
16,C4A G68U A69G,0.705
17,C4A U13G U32G C55U G63C,≤ 0.5
18,C4A G6A C11A C22U C29U C55A G68U,≤ 0.5
19,C4A G10C C11U C27U A45U U59C C60G,≤ 0.5
20,C4A U35A A37U G67U,≤ 0.5
21,C4A G10A A36U,≤ 0.5
22,C4A C46A G67A,0.73
23,C4A C31A C33G U47A A65C,0.627
24,C4A G12C U19C C24G A43U G67A,≤ 0.5

row,Variant,yeast fitness
1,C4A U7A C46U,≤ 0.5
2,C4G A14C C24U C49U,≤ 0.5
3,C4A G6C C22U G51C C62A,≤ 0.5
4,C4A U26G G44C G56C G58A G68C,≤ 0.5
5,C4A U7A A14G G17C G56A C62U,≤ 0.5
6,C4A C30G A40U A45U G48A,≤ 0.5
7,C4A U47A A70G,0.536
8,C4A U26A U32G A42C A57U,≤ 0.5
9,C4A U8G A14U,0.524
10,C4A U28C U47C,≤ 0.5
11,C4A G9C A14G C30A G39A,≤ 0.5
12,C4A G51A,0.725
13,C4A U7C C24G C61A C66U,≤ 0.5
14,C4A U16A C29G U32C C55U C66U,≤ 0.5
15,C4A G9A U16A C30U A40G C46U,≤ 0.5
16,C4A C11G U19G,≤ 0.5
17,C4A C31A U35C A45U,≤ 0.5
18,C4A G17C C22U,≤ 0.5
19,C4A C30G U59A,0.528
20,C4A C5G C30A,≤ 0.5
21,C4A G18C C34U,≤ 0.5
22,C4A G18A G58A A70U,≤ 0.5
23,C4A C5A U28G C31G U47C A57U A70G,≤ 0.5
24,C4A C61U A69C,0.578

row,Variant,yeast fitness
1,C4A C49A,0.684
2,C4A C30U G38C A42G,≤ 0.5
3,C4A C5U C24G,≤ 0.5
4,C4A C11U C29G U32A G52A,0.596
5,C4A U54G A65U,≤ 0.5
6,C4A U8G G41C A45G,0.703
7,C4A C30A A37C,≤ 0.5
8,C4A C33A G39A G51C,0.657
9,C4A U7A C31A C55A,0.717
10,C4A C33G A45G A70U,≤ 0.5
11,C4A G18C C29A C31A A36U,≤ 0.5
12,C4A U13A A70G,≤ 0.5
13,C4A C29G C34G,0.782
14,C4A C24G,0.714
15,C4A C24U,0.733
16,C4A G18A C27A A37C G56A,0.579
17,C4A C5A G41C G56A C62U A65C,≤ 0.5
18,C4A U13C C31G G44C G52A G58A,≤ 0.5
19,C4A G17C G23C A57C,≤ 0.5
20,C4A C33G A57G,0.576
21,C4A U8C G10A A42C,≤ 0.5
22,C4A C27U C60G,≤ 0.5
23,C4A C22A C33A G39C,≤ 0.5
24,C4A C33G A45G,≤ 0.5

row,Variant,yeast fitness
1,C4G A14U C24U C49G G63A,≤ 0.5
2,C4A C27A G38A,0.513
3,C4A U32C A40U A69U,≤ 0.5
4,C4A G39A C55U U59G G68C,≤ 0.5
5,C4A C34G G38C A70G,≤ 0.5
6,C4A C22A A69U,0.528
7,C4A C34U,0.666
8,C4A C34A,0.817
9,C4A G12C U19C C24G A43U C61U,0.532
10,C4A U8C U59A,≤ 0.5
11,C4A G6C G10A U28A,≤ 0.5
12,C4A U7G G12C C60U C62G,≤ 0.5
13,C4A U26C A37G G67C,≤ 0.5
14,C4A U53A,0.769
15,C4A G17C A20C A21U C27U C33G G63A G67A,≤ 0.5
16,C4A C5G A20G U54A C62U,≤ 0.5
17,C4A U28A C62U C66A,≤ 0.5
18,C4A C66U,0.862
19,C4A C27U G39C,0.632
20,C4A C27G C34G A37U U64A,≤ 0.5
21,C4A G17A C60G,0.697
22,C4A C5U C34U,≤ 0.5
23,C4A U16C U35G A45U G51A,≤ 0.5
24,C4A C5U U19A C66A,≤ 0.5

row,Variant,yeast fitness
1,C4A U64C G68C,0.971
2,C4A U32C A42C,0.578
3,C4A C24U A65C,0.65
4,C4A G52A,0.884
5,C4A C30G A45C C61G,≤ 0.5
6,C4A U8C,0.887
7,C4A U8A,0.694
8,C4G A14C G25C A45U,≤ 0.5
9,C4G A14G C24G,≤ 0.5
10,C4G A14U A21C,0.764
11,C4A G12A,0.666
12,C4A G10C C11U G41A A45C A65U,≤ 0.5
13,C4A G18C C49A G52C,≤ 0.5
14,C4A C30G G41C G68A,≤ 0.5
15,C4A C5G U19A C46U A69U,0.574
16,C4A C5U G17A,≤ 0.5
17,C4G A14G G38A G56C A70G,≤ 0.5
18,C4A G51C U54A G56C,≤ 0.5
19,C4A C31G G39A G51C,≤ 0.5
20,C4A C46G C62U,0.609
21,C4A C5U G17A C30U G68C,≤ 0.5
22,C4A C22G A40C G67A,0.61
23,C4A C11U A37C,0.537
24,C4A U7A U13A C30A U64C,0.56

row,Variant,yeast fitness
1,C4A G23A C24G C61A C66U,≤ 0.5
2,C4G A14C G48C,0.579
3,C4A G12C U13G C30U,0.55
4,C4A G67C,0.69
5,C4A U8A C24U,≤ 0.5
6,C4A U35A U47C C49U C62A A69G,≤ 0.5
7,C4A C5U U8C U64A,≤ 0.5
8,C4A U13C U28A C34G,≤ 0.5
9,C4A U8C U47C,0.579
10,C4A U32C G48C C55U,≤ 0.5
11,C4A C55A A69C A70U,≤ 0.5
12,C4A G25A C27U U28G C33G A36G,≤ 0.5
13,C4A G18C A43C,≤ 0.5
14,C4A G23C A40C C55A,0.63
15,C4A G56C C60G C66U,0.568
16,C4A C5A C29U G51C,≤ 0.5
17,C4A C33A A40U,0.522
18,C4A G12A A45U,0.546
19,C4A G18A A20C U26G C27U C49U A69C,≤ 0.5
20,C4A G17A U19C G41A C66U,≤ 0.5
21,C4A C34G G39C,≤ 0.5
22,C4A C5U,0.837
23,C4A C5A A42U A57C C61U A65U,≤ 0.5
24,C4A G23A U53C A57C,≤ 0.5

row,Variant,yeast fitness
1,C4A U32A A57G A65U,≤ 0.5
2,C4A C5A C11U A20U A69C,≤ 0.5
3,C4A G39A G63C,≤ 0.5
4,C4A C11U C22A G23C A40G,≤ 0.5
5,C4A C11A U47G,≤ 0.5
6,C4A G6A U16C G38A G58C C66U,≤ 0.5
7,C4A G12C U13G C30U A65U,≤ 0.5
8,C4A U8C A14U A20C U28G,0.54
9,C4A G25A,1.03
10,C4A G6A A65G,0.56
11,C4A G23A U35C G56A,≤ 0.5
12,C4A C31A C33G U47A,≤ 0.5
13,C4A U26C,0.972
14,C4A C31U A37G G48A U54A C55G A65U,≤ 0.5
15,C4A U7A C31A U54A,≤ 0.5
16,C4A C27U A37G,0.566
17,C4G A14C C49U,≤ 0.5
18,C4A U53C G67C,0.537
19,C4A C29G C33G A43U,≤ 0.5
20,C4A C24G U28A U35C C49U,0.542
21,C4A C27U A40U G52C C60G,≤ 0.5
22,C4A C5U A57U U59C,≤ 0.5
23,C4A G9C C30A G39A G56C,≤ 0.5
